Screening results from PubChem.
MT stabilize HCS – microtubule stabilization, imaging screen; HeLa tubulin immunostaining HCS, 24 h; share of cells brighter than vehicle mean+2SD; % tubulin-high responders, % at 10 µM; 200,000 compounds, 0.83% hits; AID 2205;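 active means plate Z-score above 3 for both tubulin-high and condensed-nucleus cell shares, with cell loss under 80%, at 10 µM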;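 further: anti alpha tubulin signal scored within the nucleus-defined area of each cell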
ROMK mod – human ROMK K+ channel modulation, primary screen; 130,000 compounds, 2% hits; P48048; AID 1918; B-score at 10 µM; Tet-inducible ROMK, thallium flux fluorescence; actives lie on both sides;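 active means signal ratio slope over the read window, or its plate-corrected B-score, at least 3 SD from the plate mean, either direction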;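 further: B-score of the F/F0 ratio slope over 7 to 12 s after thallium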
DTT redox prof – compounds producing H2O2 with reducing agent – biochemical, NIH compound library profiling, artefact control for MLSCN library redox annotation, primary screen | DTT-dependent redox cycling H2O2, phenol red/HRP absorbance; 100% = 100 µM peroxide control, 0% = buffer | activation, % at 10 µM | 200,000 compounds, 0.03% hits | AID 878;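 active means activation of at least 50% relative to the plate's high and low controls in the primary single-dose screen; inactive means activation below 50%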;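 further: compound incubated with DTT at 0.8 mM final as the reducing agent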
Cl transport mod – modulators of human KCC2 chloride dependent transport; 190,000 compounds, 2.2% hits; KCC2 cells, thallium flux FluoZin-2 fluorescence; B-score of Tl+ flux slope (higher = more flux/activation; lower = inhibition) at 10 µM; Q9H2X9;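 active means thallium flux slope and its plate-corrected score both differing from the plate sample mean at a set confidence after two filtering rounds, in either direction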;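 further: slope of fluorescence scaled to starting intensity during 10 to 20 s after thallium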
b-catenin transl – beta-catenin nuclear translocation modulation; HeLa beta-catenin nuclear translocation, immunofluorescence imaging; nuclear translocation activity, % at 5 µM; 190,000 compounds, 0.3% hits; AID 1665;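 active means nuclear translocation activity above 50% at 5 µM, with a well cell count of 50 or more; inconclusive means wells under 50 cells across six images, flagged as toxic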;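 further: per-cell ratio of nuclear to cytoplasmic median beta-catenin stain intensity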
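Test system: HeLa cells, endogenous beta-catenin; Compound: single 5 µM dose plus 0.02–20 µM confirmation series; Times: compound exposure 24 h at 37°C; Signal: fluorescence imaging of beta-catenin antibody stain plus DAPI; Read-out: % activation, nuclear-to-cytoplasmic median beta-catenin signal ratio per cell.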
Of the large screens only hits and unclear results are named; the others gave an inactive call. This is a sample that favours compounds with a hit; in the whole collection about 3.7% have one here.

O=C(COc1ccc(Cl)cc1Cl)NNC(=S)Nc1ccc(F)cc1	Cl transport mod 4.1
CC(C)n1c(O)c(N=Nc2ccc(Cl)nn2)c2ccccc21	Cl transport mod 11 (no result: ROMK mod)
O=C(Cc1cc(=O)[nH]c(=O)[nH]1)NCc1ccccc1	none
Cn1cc(C=O)c2ccccc21	none
O=C(COc1cccc(Cl)c1)NNC(=S)Nc1ccccc1	none (no result: ROMK mod)
Cc1ccc(C(=O)CC(=O)COc2ccc(Cl)cc2)cc1	Cl transport mod 21 (no result: ROMK mod)
COC(=O)C/C(O)=C(/N=Nc1cccc(C(F)(F)F)c1)C(=O)OC	none
Cc1c(Cc2ccccc2)c(=O)n2c([nH]c3ccccc32)c1C#N	none (no result: MT stabilize HCS, ROMK mod, DTT redox prof)
O=C(CCC(=O)N1CCN(c2ccccn2)CC1)Nc1nnc(C(F)(F)F)s1	none (no result: MT stabilize HCS, ROMK mod, DTT redox prof)
CCOc1ccc(/C=C2\SC(=S)N(C)C2=O)cc1OC	none (no result: MT stabilize HCS, ROMK mod, DTT redox prof)
O=C(Nc1nnc(-c2ccco2)o1)c1ccc(N2C(=O)CCC2=O)cc1	none
CC1C/C(=C/c2ccccn2)C(=O)/C(=C/c2ccccn2)C1 (configuration not stated)	MT stabilize HCS 39, ROMK mod -4.7
Cc1cccc(C(=O)NC(=S)NNC(=O)COc2ccc(Cl)cc2)c1	ROMK mod 3.3, Cl transport mod 47
CCCCCC/C(C)=C1/SC(=S)NC1=O	Cl transport mod 53 (no result: ROMK mod)
Cc1cc(NC(=O)CSc2nc(C(C)C)nc3ccccc23)no1	none (no result: ROMK mod)
CCc1ccc(/C=C/C(=O)C2C(=O)c3ccccc3C2=O)cc1	Cl transport mod 19 (no result: ROMK mod)
COc1ccc(C(=O)c2sc(NC(C)C)nc2N)cc1OC	ROMK mod -4.2 (no result: Cl transport mod)
Cn1c(-c2ccc(C(C)(C)C)cc2)n[nH]c1=S	Cl transport mod 3.9 (no result: ROMK mod)
COc1ccccc1CNC(=O)C(NC(=O)c1ccc(C)cc1)C(C)C (configuration not stated)	none
N#CC1=C(SCC(=O)NC2CC2)NC(=O)C(C#N)C12CCCCC2 (configuration not stated)	none (no result: Cl transport mod)
Nc1cccc(NP(=O)(c2ccccc2)c2ccccc2)c1	none (no result: MT stabilize HCS, DTT redox prof)
O=C(CCn1c(=O)oc2ccccc21)N1CCN(c2ccccc2Cl)CC1	MT stabilize HCS 44 (no result: ROMK mod)
S=c1[nH]nc(-c2ccc3ccccc3n2)n1-c1ccc2ncccc2c1	none
COc1cccc(C2=NOC(C(=O)NCc3ccccc3)C2)c1 (configuration not stated)	MT stabilize HCS 19, b-catenin transl 131 (no result: ROMK mod)
O=C(CCCN1C(=O)/C(=C/c2cccc(Br)c2)SC1=S)Nc1ccccn1	none (no result: ROMK mod, Cl transport mod)
O=C(CSC1=N/C(=C/c2ccc(Cl)c(Cl)c2)C(=O)N1c1ccccc1F)NC1CC1	none
COc1cc2ccccc2cc1C(=O)Nc1ccc(Cc2ccncc2)cc1	MT stabilize HCS 49.7 (no result: ROMK mod)
COc1cccc(/C=C/C(=O)c2ccc(NC3=NCCCS3)cc2)c1	MT stabilize HCS 16
Cc1ccc(NC(=O)C(=O)NNC(=O)c2cccs2)cc1	ROMK mod 2.9, Cl transport mod 43
CCC(=O)NC(c1ccc(N(C)C)cc1)c1c(O)ccc2ccccc12 (configuration not stated)	none
Cc1ccc(C(=O)NN2C(=O)/C(=C/c3cccn3C)SC2=S)cc1	none
CCn1c2ccccc2c2cc(NC(=O)c3cc(OC)cc(OC)c3)ccc21	MT stabilize HCS 9.6
COc1cc(NC(=S)NC(=O)c2cc(C)cc(C)c2)ccc1NC(=O)c1cccs1	none (no result: ROMK mod)
Cn1cccc1/C=N/n1c(-c2ccccc2)n[nH]c1=S	none (no result: ROMK mod)
O=C(CCCCCN1C(=O)CCC1=O)Nc1ccc(Cl)c(C(F)(F)F)c1	none
COc1ccccc1CNC(=O)CSCc1cnn(-c2ccccc2)c1-n1cccc1	none (no result: ROMK mod, b-catenin transl)
Cc1cccnc1NC(=O)Cn1nc(-c2ccccc2)oc1=S	none
O=C(/C=C/c1ccccc1)C1C(=O)c2ccccc2C1=O	Cl transport mod 36 (no result: ROMK mod)
S=C(NCC1CCCO1)N1CCN(c2nc(-c3ccccc3)cs2)CC1 (configuration not stated)	none
Cc1cc(N2CCN(Cc3cn(C)nc3-c3cccc(Cl)c3)CC2)cc(C)n1	b-catenin transl 73
O=C1CC(C(F)(F)F)=NN1	none (no result: MT stabilize HCS, ROMK mod, DTT redox prof)
CC(NCc1ccc(-c2ccccc2)cc1)C(O)c1ccccc1 (configuration not stated)	none (no result: ROMK mod)
CCn1c(=O)cc(SCC(=O)NCc2ccc(C)cc2)c2ccccc21	MT stabilize HCS 31.2 (no result: ROMK mod)
CC(=O)Nc1ccc(/C=C(\C#N)C(=O)NC2CCCCC2C)cc1 (configuration not stated)	none
